We go through four compounds from ChEMBL document CHEMBL1147346, “Isolation of pseudoprototimosaponin AIII from rhizomes of Anemarrhena asphodeloides and its hypoglycemic activity in streptozotocin-induced diabetic mice” (1993).

The structures appear in SMILES notation.

For assay [1], the system named is Mus musculus. Nature of the assay: Hypoglycemic activity in fasted po dosed streptozotocin-induced diabetic ddY mouse assessed as decrease in blood glucose level after 6 hrs by glucose oxidase method. It counts as functional. The conditions noted are these: for ED50: read-out: ID50 (the source's name). The procedure, abridged:
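Male ddY mice given streptozotocin 150 mg/kg iv in saline via tail vein, used 1 or 4 weeks later; fasting glucose >150 mg/dl after 13–14 h fast. Graded doses. Percent fall computed from glucose before and after dosing versus 85 mg/dl normal mean. ID50 with 95% confidence limits from dose-inhibition curves; 7–12 mice per point, mean ± SEM.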

Assay [2] has as its system Mus musculus. Nature of the assay: Hypoglycemic activity in fasted alloxan monohydrate-induced diabetic ddY mouse assessed as decrease in blood glucose level at 50 mg/kg, ip after 6 hrs by glucose oxidase method. It is filed as functional. Details: scale not given: the % may be the effect or the level left. The conditions noted are these: route intraperitoneal. The essentials: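 Male ddY mice given alloxan monohydrate 90 mg/kg iv bolus in saline via tail vein, used 1 or 4 weeks later; fasting glucose >150 mg/dl after 13–14 h fast. Dosed 50 mg/kg ip; saline control. Glucose oxidase read-out. Percent fall = (A − B)/(A − 85) × 100, A and B being glucose before and 6 h after injection. Means ± SEM, n = 5–10.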

Assay [3] has as its system Mus musculus. Briefly: Effect on blood glucose level in fasted ddY mouse at 50 mg/kg, ip after 6 hrs by glucose oxidase method. It counts as functional, organism-based. Details: dose 50 mg/kg. The essentials: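 Non-diabetic male ddY mice, 7–8 weeks of age (33–41 g), fasted; 50 mg/kg given ip. Blood glucose measured by glucose oxidase on a glucose analyzer.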
In assay [4] the test system is Pancreas. Nature of the assay: Stimulation of immunoreactive insulin release in perfused Wistar rat pancreas at 1 mg/ml for 10 mins by radioimmunoassay. It counts as functional. The procedure, abridged:
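Male Wistar rat pancreas (6–7 weeks) perfused via celiac artery with KRB pH 7.4, 0.5% BSA, 2% dextran, 2.8 mM glucose basal, 95% O2/5% CO2. Stimulated with 16.7 mM glucose ± 1 mg/ml test agent for 10 min. Portal vein effluent insulin measured by radioimmunoassay. n = 7.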

Turning to `COc1ccc(Cl)cc1C(=O)NCCc1ccc(S(=O)(=O)NC(=O)NC2CCCCC2)cc1` [GLYBURIDE], in assay [1], the Activity entry was “Dose-dependent effect” and the ED50 is 0.33 mg/kg.
On to `CC1=C(CC[C@H](C)CO[C@@H]2O[C@H](CO)[C@@H](O)[C@H](O)[C@H]2O)O[C@H]2C[C@H]3[C@@H]4CC[C@@H]5C[C@@H](O[C@@H]6O[C@H](CO)[C@H](O)[C@H](O)[C@H]6O[C@@H]6O[C@H](CO)[C@@H](O)[C@H](O)[C@H]6O)CC[C@]5(C)[C@H]4CC[C@]3(C)[C@@H]12` [PSEUDOPROTOTIMOSAPONIN AIII], for which the Activity in assay [2] was found to be 82.8%. In assay [1], the Activity entry was “Dose-dependent effect” and the ED50 amounted to 4.33 mg/kg.
For `C[C@H]1CC[C@@]2(OC1)O[C@H]1C[C@H]3[C@@H]4CC[C@@H]5C[C@@H](O[C@@H]6O[C@H](CO)[C@H](O)[C@H](O)[C@H]6O[C@@H]6O[C@H](CO)[C@@H](O)[C@H](O)[C@H]6O)CC[C@]5(C)[C@H]4CC[C@]3(C)[C@H]1[C@@H]2C` [TIMOSAPONIN AIII], in assay [2], the Activity was 64.5%.
With `C[C@@H](CCC1(O)O[C@H]2C[C@H]3[C@@H]4CC[C@@H]5C[C@@H](O[C@@H]6O[C@H](CO)[C@H](O)[C@H](O)[C@H]6O[C@@H]6O[C@H](CO)[C@@H](O)[C@H](O)[C@H]6O)CC[C@]5(C)[C@H]4CC[C@]3(C)[C@H]2[C@@H]1C)CO[C@@H]1O[C@H](CO)[C@@H](O)[C@H](O)[C@H]1O` (stereo partly specified) [PROTOTIMOSAPONIN AIII], the Activity in assay [2] was 73.4%; in assay [3] it was “Dose-dependent effect”; in assay [1], “Dose-dependent effect”; in assay [4], 59.7 ng/mL. The ED50 in assay [1] is 6.62 mg/kg.
